In the library only some 1.4% were active in any assay of this set; here they are far more common.
RBBP9 inh = human RBBP9 hydrolase inhibition. hit rate 0.2% among 220,000. recombinant RBBP9, FP-Rh probe fluorescence polarization. AID 1515. O75884. inhibition, % at 7.94 µM;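 active = inhibition above the campaign mean of all tested compounds plus 3 SD, cut at about 14% in these data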;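 note: plate controls were DMSO wells with RBBP9 for no effect and wells lacking RBBP9 protein for full effect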
Target sequence (O75884 whole entry, looked up): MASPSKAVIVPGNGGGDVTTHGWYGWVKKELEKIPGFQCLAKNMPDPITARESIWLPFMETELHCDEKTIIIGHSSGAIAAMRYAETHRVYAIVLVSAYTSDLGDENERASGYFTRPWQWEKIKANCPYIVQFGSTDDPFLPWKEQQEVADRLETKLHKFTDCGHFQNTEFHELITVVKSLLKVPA
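Test system – recombinant human RBBP9 · Input – RBBP9 2.5 µM in dispensing solution, pre-mixing · Medium – Tris buffer pH 8.0, NaCl, Pluronic · Schedule – preincubation 30 min plus labeling 45 min at 25 °C · Measured by – fluorescence polarization · Measure – % inhibition · Controls – DMSO and no-protein wells · Replicates – one well per compound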
SIAE inh = inhibitors of human sialic acid acetylesterase SIAE; inhibition, % at 9.66 µM; Q9HAT2; SIAE FP-Rh probe binding, fluorescence polarization; hit rate 0.69% among 370,000; AID 1053197;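 active = inhibition above a cutoff: mean of compounds within the control limits plus 3 SD of those, cut at about 17% in these data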;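 note: 0% = plate median of compound wells and 100% = probe without SIAE protein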
HTRA1 inhibitor = blocks human HTRA1 serine peptidase. hit rate 0.5% among 340,000. inhibition, % at 5.96 µM. Q92743. recombinant HTRA1, FP-rhodamine activity-based probe, fluorescence polarization; in the data active = inhibition above about 36%;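 note: 0% = enzyme with DMSO and 100% = wells lacking enzyme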
Target sequence (Q92743 whole entry, looked up): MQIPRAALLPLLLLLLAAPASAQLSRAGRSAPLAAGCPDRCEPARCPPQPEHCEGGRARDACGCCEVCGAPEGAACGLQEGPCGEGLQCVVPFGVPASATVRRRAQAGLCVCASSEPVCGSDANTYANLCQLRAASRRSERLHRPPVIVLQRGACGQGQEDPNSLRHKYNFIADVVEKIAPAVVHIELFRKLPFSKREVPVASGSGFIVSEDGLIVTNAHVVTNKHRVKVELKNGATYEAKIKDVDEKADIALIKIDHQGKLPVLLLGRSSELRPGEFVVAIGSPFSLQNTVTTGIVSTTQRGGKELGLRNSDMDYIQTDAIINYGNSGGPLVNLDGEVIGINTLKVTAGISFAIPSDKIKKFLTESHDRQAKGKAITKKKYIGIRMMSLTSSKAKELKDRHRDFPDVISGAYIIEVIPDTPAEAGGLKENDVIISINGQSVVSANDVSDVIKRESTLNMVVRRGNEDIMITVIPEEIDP
mABHD4 FP = ABHD4 (mouse) inhibition, primary FP screen; Q8VD66; purified mABHD4, FP-Rh probe fluorescence polarization; inhibition, % at 8.92 µM; hit rate 0.54% among 370,000;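 active = inhibition exceeding the mean over every tested compound plus 3 SD, cut at about 30% in these data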;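 note: 0% = plate median of compound wells and 100% = S159A mutant with DMSO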
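Test system: mABHD4 protein | Buffer or medium: HEPES pH 7.0 buffer, 150 mM NaCl, 0.01% Pluronic F-127 | Probe or stimulus: FP-Rh fluorescent activity-based probe, added after compound pre-incubation | Timing: Pre-incubation 45 min, probe exposure 60 min, at 25 °C | Technique: Fluorescence polarization, excitation 525 nm, emission 598 nm, BODIPY TMR filters | Repeats: Single well per compound (singlicate)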
SIAE confirm = confirmation of human SIAE inhibitors; shares compounds with SIAE inh; SIAE FP-Rh activity-based probe, fluorescence polarization; inhibition, % at 9.66 µM; hit rate 13% among 2,300; AID 1117263;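 active = mean inhibition of the replicates above the hit cutoff set in the primary screen, cut at about 17% in these data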;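 note: 0% = SIAE with DMSO and probe and 100% = probe without SIAE; inhibitors lower polarization as more probe stays unbound to SIAE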
Starred values were filed as active, the others as inactive; nt = not tested or not shown.

SMILES | RBBP9 inh | SIAE inh | HTRA1 inhibitor | mABHD4 FP | SIAE confirm
COC(=O)C1CCN(Cc2c(C(=O)N3C[C@@H](C)O[C@@H](C)C3)nc3ccc(Cl)cn23)CC1 | nt | 3 | 2 | 8 | nt
Cc1cccc(Cc2ncc(C(F)(F)F)cc2Cl)c1 | nt | 19* | -2 | -1 | 7
COC(=O)[C@]12C[C@H](CC(=O)NCC3CCCCC3)C(=O)N(Cc3ccc(Cl)cc3Cl)C1=C[C@H](COCc1ccccc1)O[C@@H]2C | nt | 1 | nt | -8 | nt
CS(=O)(=O)Nc1ccc(-c2cnc3cccnn23)cc1 | nt | 0 | nt | -9 | nt
COC(=O)[C@]12C[C@H](CC(=O)NCCCN3CCCC3=O)C(=O)N(Cc3cccc4ccccc34)C1=C[C@H](C1CCCC1)O[C@@H]2C | nt | -9 | nt | 0 | nt
COc1ccc(/C=N\NC(=O)CN2CCN(Cc3ccccc3)CC2)cc1OCc1ccccc1 | nt | -6 | nt | 3 | nt
COc1ccc(CN2CN3Cc4cc(OC)ccc4C3CS2(=O)=O)cc1 (configuration not stated) | nt | -2 | nt | -2 | nt
CCN(CC)S(=O)(=O)c1cccc(C(=O)N/N=C/c2cccc(O)c2O)c1 | -2 | 27* | 14 | 16 | -7
N=C(N)CCCOc1ccccc1-c1ccccc1 | -4 | 20* | -3 | 5 | -2
O=[N+]([O-])c1ccc(N=Nc2ncc[nH]2)cc1 | nt | 4 | -7 | -9 | nt
O=P(O)(CCc1ccccn1)CN1CCOCC1 | -2 | -5 | -1 | -6 | nt
CCCNC(=O)C[C@H]1CC[C@@H]2[C@H](COC[C@@H](O)CN2C(=O)c2ccccn2)O1 | nt | 6 | nt | 4 | nt
Cc1cc(=O)c(C(=O)O)c(C)n1-c1ccccc1 | nt | -4 | 4 | 0 | nt
O=C(CNc1ccc2ccccc2c1)N/N=C/c1ccc(OC(=O)/C=C/c2ccco2)cc1 | -8 | 22* | 8 | -6 | 14
O=C(Cc1cn(Cc2ccccc2)c2ccccc12)Nc1ccc(Nc2cccnc2)c(Br)c1 | nt | 18* | nt | 16 | 16
COc1ccc(OC)c(Nc2nc(NCc3ccco3)c3ccccc3n2)c1 | nt | 18* | 23 | 15 | 11
Cc1ccc(S(=O)(=O)N(C)c2ccccc2C(=O)N2CCCC2)cc1 | nt | 17* | 5 | 4 | 5
COc1ccc(CC2=CC(=O)c3ccccc3C2=O)cc1 | nt | 18* | 2 | 21 | 6
C[C@]1(C(=O)NCCN2CCOCC2)C=C[C@@H](Cc2ccccc2)N1C(=O)c1ccccc1 | -7 | 21* | 19 | -1 | -2
CC(C)C(=O)NC(c1ccco1)c1ccc2cccnc2c1O (configuration not stated) | -2 | 12 | 20 | 9 | nt
Nn1c(SCC(=O)Nc2ccc(OCc3ccccc3)cc2)nnc1-c1cc(-c2ccccc2)n[nH]1 | nt | -1 | nt | -2 | nt
Clc1ccc(Nc2nc(C3CC3)cs2)cc1 | -6 | 20* | 3 | 2 | 3
CCN(CC)S(=O)(=O)c1cc(Br)ccc1OC | -1 | 18* | 7 | -5 | 1
Nc1ncnc2c1ncn2[C@@H]1O[C@H](C(=O)N[C@@H](CCc2ccccc2)C(=O)N2CCN(C(=O)N3CCOCC3)CC2)[C@@H](O)[C@H]1O | nt | 70* | nt | 5 | 73*
c1ccc(-c2c[nH]c3[n+]2CCCCC3)cc1 | -10 | 19* | -5 | 0 | -1
SMILES | RBBP9 inh | SIAE inh | HTRA1 inhibitor | mABHD4 FP | SIAE confirm
CCc1ccc(NC(=O)Nc2ccc3c(c2)N(C)C(=O)CS3)cc1 | -7 | 24* | -17 | 4 | 1
CN1C(=O)/C(=C/c2ccc(-c3ccccc3[N+](=O)[O-])o2)SC1=Nc1ccc(Cl)c(C(=O)O)c1 | 0 | 19* | 10 | 17 | 15
O=[N+]([O-])c1ccc(N2CCN(Cc3ccc4c(c3)OCO4)CC2)nc1 | nt | 24* | 3 | -5 | 0
COC(=O)[C@]12C[C@H](CC(=O)N3CCC(c4ccccc4)CC3)C(=O)N(Cc3ccc(Cl)cc3Cl)C1=C[C@H](COCc1ccccc1)O[C@@H]2C | nt | -4 | nt | -5 | nt
CCC(C#Cc1ccccc1)N(C)C(N)=NC(=O)/C=C/c1ccccc1 (configuration not stated) | nt | 4 | nt | -1 | nt
Cc1ccn2cc(-c3ccc(Br)cc3)nc2c1 | -5 | 17* | -7 | 3 | -1
COc1ccc(NC(=O)C2(C)CCN2Cc2ccc3ccccc3c2)cc1OC (configuration not stated) | nt | 5 | nt | -2 | nt
NC(=O)c1ncn([C@@H]2O[C@H](C(=O)N3CCN(CC(=O)Nc4ccccn4)CC3)[C@@H](O)[C@H]2O)n1 | nt | 7 | nt | 3 | nt
CN(C)c1ccc(CNCC2CCCO2)cc1 (configuration not stated) | nt | 18* | 3 | -3 | -2
O=c1[nH]c2cc3c(cc2cc1CN(Cc1ccc2c(c1)OCO2)Cc1nnnn1CC1CCCO1)OCO3 (configuration not stated) | -2 | 59* | -1 | -1 | -6
CCOC(=O)Cc1csc(NC(=O)Nc2cccc(OC)c2)n1 | -1 | 0 | -4 | 0 | nt
O=C(CC1C(=O)NCCN1Cc1cccc(Oc2ccccc2)c1)NCc1cccnc1 (configuration not stated) | -4 | -1 | -11 | -1 | nt
O=C(NCCCN1CCOCC1)c1cc(-c2cccs2)on1 | 2 | 21* | 1 | -1 | 6
CCc1ccccc1NC(=O)CN(C)C(=O)CSc1nn(-c2ccc(F)cc2)c(=S)s1 | -2 | 18* | -9 | -11 | 0
Cc1ccc2c(c1)C1CS(=O)(=O)N(Cc3ccccc3)C(=O)N1C2 (configuration not stated) | nt | 3 | nt | -3 | nt
NC(=O)c1ncn([C@@H]2O[C@H](C(=O)N[C@H](Cc3c[nH]c4ccccc34)C(=O)N3CCN(CC(=O)N4CCCC4)CC3)[C@@H](O)[C@H]2O)n1 | nt | 4 | nt | -2 | nt
CCOC(=O)C(NC(=O)Nc1ncccn1)(Oc1ccccc1)C(F)(F)F (configuration not stated) | -7 | 24* | 3 | 5 | 3
CC1CN(S(=O)(=O)c2cccc(C(=O)Nc3ccc(S(=O)(=O)NC4=NCCCCC4)cc3)c2)CC(C)O1 (configuration not stated) | nt | -3 | -4 | -1 | nt
COc1ccc2nc(C)cc(N/N=C/c3cccc(OC)c3O)c2c1 | nt | 24* | 7 | 25 | 18*
COc1ccc(S[C@]2(C(=O)N3CCCC3)CC(=O)N(S(=O)(=O)c3ccc(F)cc3)[C@@H]2c2ccc(OC)cc2)cc1 | nt | -5 | nt | -1 | nt
O=C1c2ccccc2C(=O)c2c1ccc(C(=O)N1CCCCC1)c2NCCO | 0 | -5 | 3 | 7 | nt
Cc1nc(N2CCCCC2C)c2nnn(Cc3ccccc3)c2n1 (configuration not stated) | nt | -3 | nt | 0 | nt
COc1cccc(-n2nnc3c(=O)n(CC(=O)Nc4ccccc4C)cnc32)c1 | -9 | -6 | 1 | 2 | nt
O=C(O)C1C2C=CC(C2)C1C(=O)NCCc1cccc(Cl)c1 (configuration not stated) | 1 | 22* | 2 | -2 | -9
COC(=O)c1cc2c(c3c4cc(F)ccc4n(S(=O)(=O)c4cccc(C)c4)c13)C(=O)N(Cc1ccco1)C2 | nt | -19 | nt | -12 | nt
N#Cc1ccccc1OCCCN1CCC(C(O)(c2ccccc2)c2ccccc2)CC1 | nt | 3 | nt | 2 | nt

Assay outcomes: PubChem BioAssay, The Scripps Research Institute Molecular Screening Center
